Measurements taken from ChEMBL document CHEMBL1806443, “Novel imidazo[4,5-b]pyridine and triaza-benzo[c]fluorene derivatives: synthesis, antiproliferative activity and DNA binding studies” (Eur J Med Chem, 2011).
Calls of active or inactive are those of the source. No cut-off for these calls is given here.

Legend:
MIA PaCa-2 [1] = test: Antiproliferative activity against human MIAPaCa2 cells after 72 hrs by MTT assay; type: functional, cell-based
How it was run: (§1)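 Monolayer cells in DMEM with 10% FBS, 2 mM L-glutamine, penicillin and streptomycin at 37 °C, 5% CO2. Seeded at 3000-6000 cells/well by doubling time on day 0. Five 10-fold dilutions (0.01–100 µM) were added and incubated 72 h. MTT read-out, converted to percentage growth. IC50 by linear regression between bracketing concentrations. Quadruplicate points, three independent experiments, ANOVA/Tukey p<0.05.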

MCF7 [2] = test: Antiproliferative activity against human MCF7 cells after 72 hrs by MTT assay; type: functional, cell-based; how it was run: as §1
HeLa [3] = test: Antiproliferative activity against human HeLa cells after 72 hrs by MTT assay; type: functional, cell-based; how it was run: as §1
SW-620 [4] = test: Antiproliferative activity against human SW620 cells after 72 hrs by MTT assay; type: functional, cell-based; how it was run: as §1
SK-BR-3 [5] = test: Antiproliferative activity against human SKBR3 cells after 72 hrs by MTT assay; type: functional, cell-based; how it was run: as §1
HEp-2 [6] = test: Antiproliferative activity against human Hep2 cells after 72 hrs by MTT assay; type: functional, cell-based; how it was run: as §1
WI-38 [7] = test: Antiproliferative activity against human WI38 cells after 72 hrs by MTT assay; type: cell-based; how it was run: as §1
WI-38 [8] = test: Cytostatic activity against human WI38 cells at 1 to 10 uM after 72 hrs by MTT assay; type: ADME, cell-based; settings: wi-38, 72 h
How it was run: (§2)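 Monolayers in DMEM with 10% FBS, 2 mM L-glutamine, penicillin and streptomycin (37 °C, 5% CO2) were seeded at 3000–6000 cells/well on day 0. Five 10-fold dilutions (0.01–100 µM) were added, followed by 72-h incubation and MTT read-out. Absorbances were converted to percentage growth by the NIH formulae. Each point was run in quadruplicate in three experiments; ANOVA with Tukey test.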

SW-620 [9] = test: Cytostatic activity against human SW620 cells at 1 to 10 uM after 72 hrs by MTT assay; type: functional, cell-based; how it was run: as §2
MIA PaCa-2 [10] = test: Cytostatic activity against human MIAPaCa2 cells at 1 to 10 uM after 72 hrs by MTT assay; type: functional, cell-based; how it was run: as §2
HEp-2 [11] = test: Cytostatic activity against human Hep2 cells at 1 to 10 uM after 72 hrs by MTT assay; type: functional, cell-based; how it was run: as §2
MCF7 [12] = test: Cytostatic activity against human MCF7 cells at 1 to 10 uM after 72 hrs by MTT assay; type: functional, cell-based; how it was run: as §2
HeLa [13] = test: Cytostatic activity against human HeLa cells at 1 to 10 uM after 72 hrs by MTT assay; type: functional, cell-based; how it was run: as §2
SK-BR-3 [14] = test: Cytostatic activity against human SKBR3 cells at 1 to 10 uM after 72 hrs by MTT assay; type: functional, cell-based; how it was run: as §2

SMILES | IC50 (MIA PaCa-2 [1]; Homo sapiens, MIA PaCa-2, 72 h) [µM] | IC50 (MCF7 [2]; Homo sapiens, MCF7, 72 h) [µM] | IC50 (HeLa [3]; Homo sapiens, HeLa, 72 h) [µM] | IC50 (SW-620 [4]; Homo sapiens, SW-620, 72 h) [µM] | IC50 (SK-BR-3 [5]; Homo sapiens, SK-BR-3, 72 h) [µM] | IC50 (HEp-2 [6]; Homo sapiens, HEp-2, 72 h) [µM] | IC50 (WI-38 [7]; Homo sapiens, WI-38, 72 h) [µM] | further results
Nc1ccc2c(ccc3nc4ncc(Br)cc4n32)c1 [listing 1 of 3 here] |  |  |  |  |  |  |  | IC50 (MIA PaCa-2 [1]; mia paca-2): 40.3 µM; IC50 (MCF7 [2]; mcf7): 67.3 µM; IC50 (HeLa [3]; hela): 37.7 µM; IC50 (SW-620 [4]; sw-620): 40.7 µM; IC50 (SK-BR-3 [5]; sk-br-3): 7.56 µM; IC50 (HEp-2 [6]; hep-2): 21.6 µM; IC50 (WI-38 [7]; wi-38): 85.1 µM
c1cnc2ccc3nc4ncccc4n3c2c1 | > 100 | > 100 | > 100 | > 100 | > 100 | > 100 | > 100 | 
O=[N+]([O-])c1ccc(Cl)c(/C=C/c2nc3ncccc3[nH]2)c1 | 38.8 | 53.6 | 45.1 | 52 | 1.8 | 49.4 | 61.6 | 
Nc1ccc2c(ccc3nc4ncc(Br)cc4n32)c1 [listing 2 of 3 here] | 33 | 61.7 | 30.9 | 38.6 | 7.76 | 14.1 | 85.4 | Activity (WI-38 [8]): Toxic
Nc1ccc2c(ccc3nc4ncc(Br)cc4n32)c1 [listing 3 of 3 here] |  |  |  |  |  |  |  | Activity (SW-620 [9]): Active; Activity (MIA PaCa-2 [10]): Active; Activity (HEp-2 [11]): Active; Activity (MCF7 [12]): Active; Activity (HeLa [13]): Active; Activity (SK-BR-3 [14]): Active
N#Cc1ccc(/C=C/c2nc3ncccc3[nH]2)cc1 | > 100 | 12.9 | 47.1 | > 100 | 86.6 | 84.9 | > 100 | 
C(=C\c1nc2ncccc2[nH]1)/c1ccccc1 | 4.39 | 7.57 | 2.22 | 4.64 | 2.06 | 3.89 | 3.87 | Activity (WI-38 [8]): Toxic; Activity (SW-620 [9]): Active; Activity (MIA PaCa-2 [10]): Active; Activity (HEp-2 [11]): Active; Activity (MCF7 [12]): Active; Activity (HeLa [13]): Active; Activity (SK-BR-3 [14]): Active
C[n+]1cccc2c1nc1ccc3cc([N+](=O)[O-])ccc3n12 | > 100 | > 100 | 11.4 | 26.7 | 33.6 | 31.5 | > 100 | 
O=c1[nH]cc(F)c(=O)[nH]1 [FLUOROURACIL] | 11.5 | 42 | 10.3 | 3.38 | 38.2 | > 100 | 18.5 | 
c1ccc2c(c1)ccc1nc3ncccc3n12 [7,8,11b-triazabenzo[c]fluorene] | 80.5 | 75.5 | 14.3 | 78.3 | 83.5 | 52.3 | 47.4 | 
Clc1cccnc1/C=C/c1nc2ncccc2[nH]1 | > 100 | > 100 | > 100 | > 100 | 53.1 | > 100 | > 100 | 
O=[N+]([O-])c1ccc(Cl)c(/C=C/c2nc3ncc(Br)cc3[nH]2)c1 | 30.6 | 8.81 | 3.68 | 7.99 | 59.9 | 0.91 | 6.48 | Activity (WI-38 [8]): Toxic; Activity (SW-620 [9]): Active; Activity (MIA PaCa-2 [10]): Active; Activity (HEp-2 [11]): Active; Activity (MCF7 [12]): Active; Activity (HeLa [13]): Active; Activity (SK-BR-3 [14]): Active
Nc1ccc2c(ccc3nc4ncccc4n32)c1 |  |  |  |  |  |  |  | IC50 (MIA PaCa-2 [1]; mia paca-2): 43.4 µM; IC50 (MCF7 [2]; mcf7): 56 µM; IC50 (HeLa [3]; hela): 27.2 µM; IC50 (SW-620 [4]; sw-620): 25.9 µM; IC50 (SK-BR-3 [5]; sk-br-3): 3.64 µM; IC50 (HEp-2 [6]; hep-2): 26.7 µM
N#Cc1ccc2ccc3nc4ncccc4n3c2c1 | > 100 | > 100 | 39.5 | > 100 | 67.7 | 47.3 | 51.5 | 
O=[N+]([O-])c1ccc2c(ccc3nc4ncccc4n32)c1 | > 100 | > 100 | 52.8 | > 100 | 42.7 | > 100 | 75.7 | 
O=[N+]([O-])c1ccc2c(ccc3nc4ncc(Br)cc4n32)c1 | 63.5 | > 100 | 13.4 | 61.2 | 8.11 | 31.1 | > 100 | 
